The record followed here is ChEMBL document CHEMBL1126988, “Quinolone antibacterials containing the new 7-[3-(1-aminoethyl)-1- pyrrolidinyl] side chain: the effects of the 1-aminoethyl moiety and its stereochemical configurations on potency and in vivo efficacy” (J Med Chem, 1993).

Converted amounts (≈) assume the structure as drawn.

Assay [1] relates to Staphylococcus aureus. Kind of assay: Minimum inhibitory concentration was evaluated in vitro against Staphylococcus aureus UC 76. It counts as functional. Summed up: (§1)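 Standard microtitration broth assay against a panel of 10 Gram-positive and Gram-negative organisms. MIC read in µg/mL and averaged over multiple experiments.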
Assay [2] deals with Staphylococcus aureus. Description: Minimum inhibitory concentration was evaluated in vitro against Staphylococcus aureus H 228. The assay is classed as functional. In outline: as §1
A short description of assay [3]: Clonogenic cytotoxicity against hamster V-79 cells. The assay is classed as functional, Cricetulus griseus, V79. Summed up: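 Chinese hamster V-79 cells grown overnight, then drug-treated for 3 h at 37 °C. Medium is replaced with fresh medium and cells are incubated 5 days to allow colony formation. IC50 (µg/mL) is the concentration inhibiting colony formation by 50% relative to control.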

The species named for the next assay is Mus musculus. Kind of assay: Compounds were evaluated for phototoxicity no-effect dose in mouse. The assay is classed as functional. Summed up:
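Depilated female CD-1 mice, five per dose plus controls. Animals are dosed orally and then exposed daily to UV-A (320–400 nm) for 3 h, for up to 4 days or until a definite positive response. Redness or erythema relative to controls, read 24 h after irradiation, counts as positive. Reported as the highest dose with no effect (mg/kg).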

The subject of another assay is Enterococcus faecalis. Kind of assay: Minimum inhibitory concentration was evaluated in vitro against Enterococcus faecalis MGH-2. It counts as functional. Summed up: as §1
Assay [4] has as its system Escherichia coli. Description: Antibacterial activity against Escherichia coli Vogel after subcutaneous administration in mouse. The assay is classed as functional. The settings on record: Escherichia coli, sc; read-out: PD50.
Assay [5] deals with Escherichia coli. Kind of assay: Antibacterial activity in vitro against Escherichia coli Vogel. The assay is classed as functional. Summed up: as §1
The test system of another assay is Pseudomonas aeruginosa. Description: Minimum inhibitory concentration was evaluated in vitro against Pseudomonas aeruginosa UI-18. It counts as functional. Summed up: as §1
Assay [6] deals with Streptococcus pyogenes. Kind of assay: Minimum inhibitory concentration was evaluated in vitro against Streptococcus pyogenes C 203. The assay is classed as functional. In outline: as §1
In another assay the test system is Providencia rettgeri. Description: Minimum inhibitory concentration was evaluated in vitro against Providencia rettgeri M1771. It counts as functional. In outline: as §1
The next assay concerns Klebsiella pneumoniae. Description: Minimum inhibitory concentration was evaluated in vitro against Klebsiella pneumoniae MGH2. It counts as functional. Summed up:
as §1

The subject of another assay is Streptococcus pneumoniae. Kind of assay: Minimum inhibitory concentration was evaluated in vitro against Streptococcus pneumoniae SV-1. The assay is classed as functional. Summed up:
as §1

Another assay concerns Enterobacter cloacae. Kind of assay: Minimum inhibitory concentration in vitro against Enterobacter cloacae MA 2646. The assay is classed as functional.
Assay [7] concerns Escherichia coli. Description: Antibacterial activity against Escherichia coli Vogel after oral administration in mouse. It counts as functional. The settings on record: Escherichia coli, po; read-out: PD50.
Assay [8] concerns Streptococcus pyogenes. Description: Compounds were evaluated in vivo for antibacterial activity for mouse protection against Streptococcus pyogenes C 203 after oral administration. It counts as functional. The settings on record: for ED50: Streptococcus pyogenes, C 203, po, read-out: PD50.
The test system of assay [9] is Streptococcus pyogenes. Kind of assay: Antibacterial activity measured as mouse protection against Streptococcus pyogenes C 203 after subcutaneous administration. The assay is classed as functional. The settings on record: for ED50: Streptococcus pyogenes, C 203, sc, read-out: PD50.
Setting [10] is: Staphylococcus aureus, read-out: MIC.
[11] abbreviates: Enterococcus faecalis, read-out: MIC.
Where [12] appears, read: Escherichia coli, read-out: MIC.
The mark [13] stands for this setting: Pseudomonas aeruginosa, read-out: MIC.
Where [14] appears, read: Streptococcus pyogenes, read-out: MIC.
Setting [15] is: Providencia rettgeri, read-out: MIC.
Where [16] appears, read: Klebsiella pneumoniae, read-out: MIC.
The mark [17] stands for this setting: Streptococcus pneumoniae, read-out: MIC.
Where [18] appears, read: Enterobacter cloacae, read-out: MIC.

Usually MIC stands for the smallest concentration in the dilution series that meets the test's criterion for growth inhibition. As to `C[C@@H](N)[C@H]1CCN(c2c(F)c(N)c3c(=O)c(C(=O)O)cn(C4CC4)c3c2F)C1` (racemic), the minimum inhibitory concentration (MIC) in the assay on Staphylococcus aureus [1] (setting [10]) turned out to be 0.003 µg/mL (≈ 0.00765 µM); in the assay on Staphylococcus aureus [2] (setting [10]), 0.003 µg/mL (≈ 0.00765 µM); in the assay on Enterococcus faecalis (setting [11]) it was 0.003 µg/mL (≈ 0.00765 µM); with Escherichia coli [5] (setting [12]) it was 0.013 µg/mL (≈ 0.0331 µM); in the assay on Pseudomonas aeruginosa (setting [13]) it was 0.4 µg/mL (≈ 1.02 µM); with Streptococcus pyogenes [6] (setting [14]) it was 0.003 µg/mL (≈ 0.00765 µM). Moreover, the MIC with Providencia rettgeri (setting [15]) amounted to 0.025 µg/mL (≈ 0.0637 µM); in the assay with Klebsiella pneumoniae (setting [16]) it was 0.013 µg/mL (≈ 0.0331 µM); with Streptococcus pneumoniae (setting [17]) it was 0.003 µg/mL (≈ 0.00765 µM); in the assay with Enterobacter cloacae (setting [18]), 0.013 µg/mL (≈ 0.0331 µM). The same compound yielded a Cytotoxicity in assay [3] below 7.8 µg/mL. Moreover, the Dose in the assay filed under Mus musculus is below 30 mg/kg. Further, the ED50 was 0.3 mg/kg in the assay on Escherichia coli [4], 2 mg/kg in the assay with Escherichia coli [7], 0.6 mg/kg in the assay on Streptococcus pyogenes [8] and 0.1 mg/kg in the assay on Streptococcus pyogenes [9].
Take `CN[C@H](C)[C@H]1CCN(c2c(F)cc3c(=O)c(C(=O)O)cn(C4CC4)c3c2C(F)(F)F)C1` (mixture of isomers): the minimal inhibitory concentration (MIC) is 0.013 µg/mL in the assay with Staphylococcus aureus [1] (setting [10]); 0.025 µg/mL with Staphylococcus aureus [2] (setting [10]); 0.1 µg/mL in the assay with Enterococcus faecalis (setting [11]); 0.4 µg/mL in the assay on Escherichia coli [5] (setting [12]); 3.1 µg/mL in the assay on Pseudomonas aeruginosa (setting [13]); 0.013 µg/mL in the assay with Streptococcus pyogenes [6] (setting [14]). The MIC with Providencia rettgeri (setting [15]) is 0.8 µg/mL; in the assay on Klebsiella pneumoniae (setting [16]) it was 0.8 µg/mL; in the assay with Streptococcus pneumoniae (setting [17]), 0.013 µg/mL; with Enterobacter cloacae (setting [18]), 0.4 µg/mL. For the same compound, in [3], the Cytotoxicity stood at 130 µg/mL. The compound also returned a Dose in the assay filed under Mus musculus above 100 mg/kg. Moreover, the ED50 in the assay with Escherichia coli [4] is 2 mg/kg; in the assay on Escherichia coli [7], 4 mg/kg; in the assay on Streptococcus pyogenes [8], 0.8 mg/kg; in the assay on Streptococcus pyogenes [9] it was 0.3 mg/kg.
As for `CNC(C)C1CCN(c2nc3c(cc2F)c(=O)c(C(=O)O)cn3-c2ccc(F)cc2F)C1` (racemic), the MIC with Staphylococcus aureus [1] (setting [10]) turned out to be 0.025 µg/mL (≈ 0.056 µM); in the assay on Staphylococcus aureus [2] (setting [10]), 0.1 µg/mL (≈ 0.224 µM); in the assay on Enterococcus faecalis (setting [11]), 0.2 µg/mL (≈ 0.448 µM); in the assay with Escherichia coli [5] (setting [12]) it was 0.4 µg/mL (≈ 0.896 µM); in the assay on Pseudomonas aeruginosa (setting [13]), 3.1 µg/mL (≈ 6.94 µM); with Streptococcus pyogenes [6] (setting [14]) it was 0.05 µg/mL (≈ 0.112 µM). The MIC in the assay on Providencia rettgeri (setting [15]) was determined as 1.6 µg/mL (≈ 3.58 µM); with Klebsiella pneumoniae (setting [16]), 0.8 µg/mL (≈ 1.79 µM); in the assay with Streptococcus pneumoniae (setting [17]), 0.025 µg/mL (≈ 0.056 µM); in the assay with Enterobacter cloacae (setting [18]) it was 0.8 µg/mL (≈ 1.79 µM). In assay [3], this compound registered a Cytotoxicity of 310 µg/mL. This compound yielded a Dose in the assay filed under Mus musculus above 100 mg/kg. The ED50 with Escherichia coli [4] stood at 2 mg/kg; in the assay with Escherichia coli [7] it was 6 mg/kg; with Streptococcus pyogenes [8], 4 mg/kg; in the assay with Streptococcus pyogenes [9], 1 mg/kg.
As to `NC1CCN(c2nc3c(cc2F)c(=O)c(C(=O)O)cn3-c2ccc(F)cc2F)C1` (stereo unspecified) [TOSUFLOXACIN], the MIC with Staphylococcus aureus [1] (setting [10]) was 0.013 µg/mL (≈ 0.0322 µM); in the assay on Staphylococcus aureus [2] (setting [10]), 0.05 µg/mL (≈ 0.124 µM); in the assay on Enterococcus faecalis (setting [11]) it was 0.1 µg/mL (≈ 0.247 µM); with Escherichia coli [5] (setting [12]), 0.025 µg/mL (≈ 0.0618 µM); in the assay on Pseudomonas aeruginosa (setting [13]) it was 0.4 µg/mL (≈ 0.989 µM); in the assay with Streptococcus pyogenes [6] (setting [14]), 0.05 µg/mL (≈ 0.124 µM). The MIC in the assay on Providencia rettgeri (setting [15]) worked out at 0.1 µg/mL (≈ 0.247 µM); in the assay on Klebsiella pneumoniae (setting [16]), 0.1 µg/mL (≈ 0.247 µM); in the assay on Streptococcus pneumoniae (setting [17]) it was 0.05 µg/mL (≈ 0.124 µM); in the assay on Enterobacter cloacae (setting [18]) it was 0.025 µg/mL (≈ 0.0618 µM). Moreover, the Cytotoxicity in [3] came to 120 µg/mL. The compound also displayed a Dose in the assay filed under Mus musculus above 100 mg/kg. Moreover, the ED50 worked out at 0.2 mg/kg with Escherichia coli [4], 0.5 mg/kg in the assay on Escherichia coli [7], 5 mg/kg in the assay on Streptococcus pyogenes [8] and 3 mg/kg with Streptococcus pyogenes [9].
For the compound `CN[C@H](C)[C@H]1CCN(c2c(F)c(N)c3c(=O)c(C(=O)O)cn(C4CC4)c3c2F)C1` (mixture of isomers), the MIC was 0.003 µg/mL with Staphylococcus aureus [1]; 0.003 µg/mL with Staphylococcus aureus [2]; 0.013 µg/mL with Enterococcus faecalis; 0.025 µg/mL with Escherichia coli [5]; 0.8 µg/mL with Pseudomonas aeruginosa; 0.003 µg/mL with Streptococcus pyogenes [6]. The MIC in the assay on Providencia rettgeri turned out to be 0.1 µg/mL; against Klebsiella pneumoniae, 0.05 µg/mL; in the assay on Streptococcus pneumoniae it was 0.003 µg/mL; in the assay with Enterobacter cloacae it was 0.025 µg/mL. Also, the Cytotoxicity in [3] worked out at 17 µg/mL. The compound also returned a Dose in the assay filed under Mus musculus below 30 mg/kg. In addition, the ED50 in the assay on Escherichia coli [4] was 0.4 mg/kg; in the assay on Escherichia coli [7] it was 3 mg/kg. The PD50 with Streptococcus pyogenes [8] is 0.6 mg/kg; in the assay with Streptococcus pyogenes [9], 0.3 mg/kg.
Take `Nc1c(F)c(N2CCC(N)C2)cc2c1c(=O)c(C(=O)O)cn2C1CC1` (stereo unspecified): the minimal inhibitory concentration (MIC) with Staphylococcus aureus [1] (setting [10]) is 0.025 µg/mL (≈ 0.0722 µM); in the assay on Staphylococcus aureus [2] (setting [10]) it was 0.1 µg/mL (≈ 0.289 µM); in the assay on Enterococcus faecalis (setting [11]), 0.1 µg/mL (≈ 0.289 µM); in the assay with Escherichia coli [5] (setting [12]), 0.013 µg/mL (≈ 0.0375 µM); with Pseudomonas aeruginosa (setting [13]), 0.4 µg/mL (≈ 1.15 µM); with Streptococcus pyogenes [6] (setting [14]), 0.05 µg/mL (≈ 0.144 µM). In addition, the minimal inhibitory concentration (MIC) in the assay on Providencia rettgeri (setting [15]) was 0.1 µg/mL (≈ 0.289 µM); with Klebsiella pneumoniae (setting [16]) it was 0.025 µg/mL (≈ 0.0722 µM); in the assay on Streptococcus pneumoniae (setting [17]) it was 0.025 µg/mL (≈ 0.0722 µM); in the assay with Enterobacter cloacae (setting [18]), 0.013 µg/mL (≈ 0.0375 µM). Also, the Cytotoxicity in assay [3] was determined as 12 µg/mL. In the assay listed under Mus musculus, this compound came in with a Dose above 300 mg/kg. Further, the ED50 in the assay on Escherichia coli [4] came out at 1 mg/kg; in the assay with Escherichia coli [7], 8 mg/kg; with Streptococcus pyogenes [8], 110 mg/kg; in the assay on Streptococcus pyogenes [9], 6 mg/kg.
